According to ChEMBL document CHEMBL4011605, “N-Piperonyl substitution on aminoquinoline-pyrimidine hybrids: Effect on the antiplasmodial potency” (Eur J Med Chem, 2017):
pIC50: −log10 of the molar value. Active and inactive are the calls of the source. The rule behind the calls is not given here.

Legend:
[1] = Selectivity index, ratio of IC50 for African green monkey Vero cells to IC50 for chloroquine-resistant Plasmodium falciparum W2; format: toxicity; conditions: read-out: Ratio IC50
Procedure, shortened: (§1)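 Selectivity index is the ratio of the VERO cytotoxicity IC50 to the antiplasmodial IC50 for the strain named. VERO cells were tested up to a highest concentration of 9 µM.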

[2] = Selectivity index, ratio of IC50 for African green monkey Vero cells to IC50 for chloroquine-sensitive Plasmodium falciparum D6; format: toxicity; conditions: read-out: Ratio IC50; procedure, shortened: as §1
Plasmodium falciparum [3] = test: Antiplasmodial activity against chloroquine-sensitive Plasmodium falciparum D6 infected in red blood cells after 72 hrs by Malstat reagent based LDH assay; format: functional, cell-based; conditions: D6, 72 h
Plasmodium falciparum [4] = test: Antiplasmodial activity against chloroquine-resistant Plasmodium falciparum W2 infected in red blood cells after 72 hrs by Malstat reagent based LDH assay; format: functional, cell-based; conditions: W2, 72 h
Vero [5] = test: Cytotoxicity against African green monkey Vero cells up to 9 uM; format: cell-based; conditions: chlorocebus sabaeus
Vero [6] = test: Cytotoxicity against African green monkey Vero cells; format: cell-based; conditions: chlorocebus sabaeus
Procedure, shortened: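 VERO (mammalian) cells were exposed to compounds up to a highest tested concentration of 9 µM. Cytotoxicity was expressed as IC50.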

Heme [7] = test: Binding affinity to monomeric heme (unknown origin) assessed as mole fraction of compound required to show 1:1 stoichiometry for heme-compound complex at pH 5.4 to 7.4 by Job's plot method
Procedure, shortened: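 Binding stoichiometry with monomeric heme is found by Job's continuous variation. Total drug plus heme is held at 10 µM, at pH 7.4 (HEPES) and at pH 5.4 (MES), with heme from a DMSO hemin stock. Absorbance is plotted against drug mole fraction.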

Heme [8] = test: Binding affinity to monomeric heme (unknown origin) assessed as decrease in intensity of soret band at 0.5 to 70 uM at pH 5.4 and 7.4 by titration based UV-vis spectrophotometric analysis
Procedure, shortened: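 Hemin stock (1.0 mM in DMSO, kept at 4 °C in the dark) is diluted daily to 10 µM monomeric heme in 0.02 M HEPES pH 7.4 or 0.02 M MES pH 5.4. Drug comes from a 1.0 mM DMSO stock and is titrated at 0.5–70 µM. After each addition the sample is mixed and the Soret band at 402 nm is read.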

mu-oxodimeric heme [9] = test: Binding affinity to mu-oxodimeric heme (unknown origin) in aqueous NaOH solution assessed as 1:1 stoichiometry for heme-compound complex at 10 uM at pH 5.8 by Job's plot method
mu-oxodimeric heme [10] = test: Binding affinity to mu-oxodimeric heme (unknown origin) in aqueous NaOH solution at 0.5 to 70 uM at pH 5.8 by titration-based UV-vis spectrophotometric analysis
Procedure, shortened: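 µ-Oxodimeric heme: hemin chloride is dissolved to 1.0 mM in 0.1 M aqueous NaOH with 30 min sonication, then diluted to 10 µM in 20 mM phosphate pH 5.8. Aliquots of a 1.0 mM drug stock are added stepwise (0.5–70 µM), and absorbance at 362 nm is recorded.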

Plasmodium falciparum [11] = test: Potency index, ratio of chloroquine IC50 to compound IC50 for chloroquine-resistant Plasmodium falciparum W2; format: functional

Structure (SMILES)	selectivity ratio [1]	selectivity ratio [2]	pIC50 (Plasmodium falciparum [3])	pIC50 (Plasmodium falciparum [4])	Activity (Vero [5])	pIC50 (Vero [6])	Activity (Heme [7])	Activity (Heme [8])	Activity (mu-oxodimeric heme [9])	Activity (mu-oxodimeric heme [10])	Ratio IC50 (Plasmodium falciparum [11])
Cc1cc(N2CCCCC2)nc(N(CCCNc2ccnc3cc(Cl)ccc23)Cc2ccc3c(c2)OCO3)n1	> 24.2	> 57.2	6.82	6.44	Non-Toxic						
Cc1cc(N(CCCNc2ccnc3cc(Cl)ccc23)Cc2ccc3c(c2)OCO3)nc(N2CCOCC2)n1	> 9.5	> 60	6.82	6.04	Non-Toxic						
Cc1cc(Cl)nc(N(CCNc2ccnc3cc(Cl)ccc23)Cc2ccc3c(c2)OCO3)n1	> 9.8	> 20.5	6.32	6.00	Non-Toxic						
Cc1cc(N(CCNc2ccnc3cc(Cl)ccc23)Cc2ccc3c(c2)OCO3)nc(N2CCCCC2)n1	> 30.5	> 174	7.30	6.54	Non-Toxic						
Cc1cc(N2CCCC2)nc(N(CCCNc2ccnc3cc(Cl)ccc23)Cc2ccc3c(c2)OCO3)n1	> 15.1	> 76.7	6.92	6.23	Non-Toxic						
Cc1cc(N2CCOCC2)nc(N(CCCNc2ccnc3cc(Cl)ccc23)Cc2ccc3c(c2)OCO3)n1	9.4	67	6.89	6.03		5.06					
CCN1CCN(c2nc(C)cc(N(CCNc3ccnc4cc(Cl)ccc34)Cc3ccc4c(c3)OCO4)n2)CC1	> 60.4	> 243	7.70	7.30	Non-Toxic		0.5 molar ratio	Active	Active	Active	8
Cc1cc(N(CCNc2ccnc3cc(Cl)ccc23)Cc2ccc3c(c2)OCO3)nc(Cl)n1	> 12.3	> 16.8	6.23	6.11	Non-Toxic						
Cc1cc(N(CCCNc2ccnc3cc(Cl)ccc23)Cc2ccc3c(c2)OCO3)nc(N2CCCCC2)n1	> 8.8	> 59.8	6.82	6.00	Non-Toxic						
Cc1cc(N2CCOCC2)nc(N(CCNc2ccnc3cc(Cl)ccc23)Cc2ccc3c(c2)OCO3)n1	8.5	51.4	6.89	6.09		5.16					
CCN1CCN(c2cc(C)nc(N(CCCNc3ccnc4cc(Cl)ccc34)Cc3ccc4c(c3)OCO4)n2)CC1	> 37.9	> 71.1	6.92	6.66	Non-Toxic						2 - 5
Cc1cc(N(CCCNc2ccnc3cc(Cl)ccc23)Cc2ccc3c(c2)OCO3)nc(N2CCCC2)n1	> 96.9	> 192	7.30	7.05	Non-Toxic						2 - 5
Cc1cc(N(CCCNc2ccnc3cc(Cl)ccc23)Cc2ccc3c(c2)OCO3)nc(Cl)n1	> 8.4	> 20.9	6.34	5.94	Non-Toxic						
Cc1cc(N2CCCC2)nc(N(CCNc2ccnc3cc(Cl)ccc23)Cc2ccc3c(c2)OCO3)n1	> 9.8	> 59.2	6.82	6.03	Non-Toxic						
Cc1cc(N(CCNc2ccnc3cc(Cl)ccc23)Cc2ccc3c(c2)OCO3)nc(N2CCCC2)n1	> 243	> 243	7.40	7.00	Non-Toxic						
Clc1ccc2c(NCCCNCc3ccc4c(c3)OCO4)ccnc2c1	> 84.5	> 243	7.40	7.00	Non-Toxic						2 - 5
CCN1CCN(c2cc(C)nc(N(CCNc3ccnc4cc(Cl)ccc34)Cc3ccc4c(c3)OCO4)n2)CC1	> 60.4	> 239	7.52	6.85	Non-Toxic						2 - 5
Cc1cc(N(CCNc2ccnc3cc(Cl)ccc23)Cc2ccc3c(c2)OCO3)nc(N2CCOCC2)n1	> 66.8	> 243	7.30	6.66	Non-Toxic						2 - 5
Cc1cc(Cl)nc(N(CCCNc2ccnc3cc(Cl)ccc23)Cc2ccc3c(c2)OCO3)n1	> 1.9	> 8.6	5.95	5.29	Non-Toxic						
Cc1cc(N2CCCCC2)nc(N(CCNc2ccnc3cc(Cl)ccc23)Cc2ccc3c(c2)OCO3)n1	> 15.9	> 53.6	6.77	> 6.37	Non-Toxic						
CCN1CCN(c2nc(C)cc(N(CCCNc3ccnc4cc(Cl)ccc34)Cc3ccc4c(c3)OCO4)n2)CC1	> 47.6	> 194	7.40	6.77	Non-Toxic						2 - 5
CCN(CC)CCCC(C)Nc1ccnc2cc(Cl)ccc12 (stereo not drawn) [CHLOROQUINE]					Non-Toxic						
Clc1ccc2c(NCCNCc3ccc4c(c3)OCO4)ccnc2c1	> 54.3	> 243	7.52	7.30	Non-Toxic						8
